Where a SMILES comes first, the peptide text is derived from it. [ ]: non-standard residue; d: D form. The star is where a group is joined. Arg(NO2) = N=C(NCCC[C@H](N)C(=O)O)N[N+](=O)[O-]; Boc = CC(C)(C)OC(=O)*; Bz = O=C(c1ccccc1)*; NHOH = ON*
Columns and labels:
[1] = molecular target: T1, Aminopeptidase N (Sus scrofa, UniProt P15145); assay: Inhibition of APN from pig kidney microsomes by spectrophotometry; format: tissue-based
T1 sequence (P15145 whole entry): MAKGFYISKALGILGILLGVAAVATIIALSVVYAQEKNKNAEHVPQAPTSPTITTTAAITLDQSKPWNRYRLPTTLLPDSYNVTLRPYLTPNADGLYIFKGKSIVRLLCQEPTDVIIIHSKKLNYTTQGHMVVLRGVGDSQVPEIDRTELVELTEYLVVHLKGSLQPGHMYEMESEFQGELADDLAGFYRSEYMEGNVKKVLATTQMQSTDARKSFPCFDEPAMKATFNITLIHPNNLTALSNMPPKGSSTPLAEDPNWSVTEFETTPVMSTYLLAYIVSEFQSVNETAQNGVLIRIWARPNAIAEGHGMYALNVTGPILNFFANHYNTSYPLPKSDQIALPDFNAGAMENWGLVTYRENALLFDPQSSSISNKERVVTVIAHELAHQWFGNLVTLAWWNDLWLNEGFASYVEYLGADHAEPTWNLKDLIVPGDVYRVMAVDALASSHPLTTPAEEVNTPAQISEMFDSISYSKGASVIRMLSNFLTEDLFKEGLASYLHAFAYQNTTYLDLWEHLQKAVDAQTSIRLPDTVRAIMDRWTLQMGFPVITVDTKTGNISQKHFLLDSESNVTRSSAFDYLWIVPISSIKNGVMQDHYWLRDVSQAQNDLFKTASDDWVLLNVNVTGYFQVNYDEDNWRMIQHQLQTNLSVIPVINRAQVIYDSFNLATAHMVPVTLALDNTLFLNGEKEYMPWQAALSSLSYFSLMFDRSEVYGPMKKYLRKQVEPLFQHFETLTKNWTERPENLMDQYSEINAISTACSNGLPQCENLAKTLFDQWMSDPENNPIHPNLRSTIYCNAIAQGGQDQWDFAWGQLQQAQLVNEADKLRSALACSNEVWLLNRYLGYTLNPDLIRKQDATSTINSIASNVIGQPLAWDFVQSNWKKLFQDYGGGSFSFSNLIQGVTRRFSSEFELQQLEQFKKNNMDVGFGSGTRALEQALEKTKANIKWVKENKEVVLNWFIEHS

[2] = molecular target: 72 kDa type IV collagenase (Homo sapiens, UniProt P08253); assay: Inhibition of MMP2 by spectrophotometry
Sequence of 72 kDa type IV collagenase (P08253 whole entry): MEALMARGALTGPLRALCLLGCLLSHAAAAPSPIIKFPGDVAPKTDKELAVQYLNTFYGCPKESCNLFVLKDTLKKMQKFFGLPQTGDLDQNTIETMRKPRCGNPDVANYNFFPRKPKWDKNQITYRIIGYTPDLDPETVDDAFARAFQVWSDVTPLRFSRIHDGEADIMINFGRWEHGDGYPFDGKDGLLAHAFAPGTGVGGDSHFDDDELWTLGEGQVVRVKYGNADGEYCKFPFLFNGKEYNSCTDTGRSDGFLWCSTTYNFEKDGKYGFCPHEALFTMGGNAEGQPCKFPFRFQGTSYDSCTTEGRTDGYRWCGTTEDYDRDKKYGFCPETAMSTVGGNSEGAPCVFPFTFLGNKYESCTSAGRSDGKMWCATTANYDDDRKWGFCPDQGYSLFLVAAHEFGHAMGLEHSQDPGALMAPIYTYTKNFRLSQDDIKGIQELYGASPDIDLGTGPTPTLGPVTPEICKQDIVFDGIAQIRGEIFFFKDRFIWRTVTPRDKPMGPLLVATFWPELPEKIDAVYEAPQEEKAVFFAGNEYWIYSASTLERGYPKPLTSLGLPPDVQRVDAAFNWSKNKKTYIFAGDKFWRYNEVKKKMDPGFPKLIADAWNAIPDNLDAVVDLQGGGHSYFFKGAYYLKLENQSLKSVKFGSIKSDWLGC
Summary of the method: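 Gelatinase A (MMP-2) with an in-house synthesized substrate and inhibitor, all in 50 mmol/L sodium borate pH 8.5, incubated 30 min at 37 °C. 0.03% TNBS then added and incubated a further 20 min. Absorbance read at 450 nm.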

Structure (SMILES) | IC50 [1] [µM] | IC50 [2] [µM]
COc1ccc(C(=O)N[C@@H](C)C(=O)N[C@@H](CCCNC(N)=N[N+](=O)[O-])C(=O)NO)cc1 | 16.3 | 8970
CC(C)C[C@H](NC(=O)OC(C)(C)C)C(=O)NCC(=O)N[C@@H](CCCNC(N)=N[N+](=O)[O-])C(=O)NO (Boc-Leu-Gly-[Arg(NO2)]-{NHOH}) | 25.2 | 2980
CC(C)(C)OC(=O)N1CCC[C@H]1C(=O)N[C@@H](Cc1ccccc1)C(=O)N[C@@H](CCCNC(=N)N[N+](=O)[O-])C(=O)NO (Boc-Pro-Phe-[Arg(NO2)]-{NHOH}) | 1340 | 7900
CC(C)(C)OC(=O)N1CCC[C@H]1C(=O)N1CCC[C@H]1C(=O)N[C@@H](CCCNC(=N)N[N+](=O)[O-])C(=O)NO (Boc-Pro-Pro-[Arg(NO2)]-{NHOH}) | 42.1 | 8360
N=C(NCCC[C@H](NC(=O)[C@@H]1CCCN1C(=O)[C@@H]1CCCN1)C(=O)NO)N[N+](=O)[O-] (H-Pro-Pro-[Arg(NO2)]-{NHOH}) | 65.2 | 8610
CC(C)C[C@H](NC(=O)c1ccc(Cl)cc1Cl)C(=O)N[C@@H](CCCNC(N)=N[N+](=O)[O-])C(=O)NO | 7.2 | 1540
NC(=N[N+](=O)[O-])NCCC[C@H](NC(=O)[C@H](Cc1ccccc1)NC(=O)[C@@H]1CCCN1)C(=O)NO (H-Pro-Phe-[Arg(NO2)]-{NHOH}) | 364 | 8050
N=C(NCCC[C@H](NC(=O)[C@H](Cc1ccccc1)NC(=O)c1ccccc1)C(=O)NO)N[N+](=O)[O-] (Bz-Phe-[Arg(NO2)]-{NHOH}) | 4.2 | 1650
CSCC[C@H](NC(=O)OC(C)(C)C)C(=O)N[C@@H](CCCNC(=N)N[N+](=O)[O-])C(=O)NO (Boc-Met-[Arg(NO2)]-{NHOH}) | 132 | 1940
CC(C)[C@H](NC(=O)c1ccccc1I)C(=O)N[C@@H](CCCNC(N)=N[N+](=O)[O-])C(=O)NO | 6.7 | 1780
CSCCC[C@H](N)C(=O)N[C@@H](CCCNC(=N)N[N+](=O)[O-])C(=O)NO |  | 4200
CC(C)C[C@H](NC(=O)OC(C)(C)C)C(=O)N[C@@H](C)C(=O)N[C@@H](CCCNC(N)=N[N+](=O)[O-])C(=O)NO (Boc-Leu-Ala-[Arg(NO2)]-{NHOH}) | 39.5 | 2900
CC(C)C[C@H](NC(=O)c1ccccc1Cl)C(=O)N[C@@H](CCCNC(N)=N[N+](=O)[O-])C(=O)NO | 4.8 | 630
N=C(NCCC[C@H](NC(=O)[C@H](Cc1ccccc1)NC(=O)c1ccc(Cl)cc1Cl)C(=O)NO)N[N+](=O)[O-] | 4.3 | 8140
CC(C)[C@H](N)C(=O)N[C@@H](CCCNC(N)=N[N+](=O)[O-])C(=O)NO (H-Val-[Arg(NO2)]-{NHOH}) |  | 428
CC(C)C[C@H](NC(=O)[C@@H](N)Cc1ccccc1)C(=O)N[C@@H](CCCNC(=N)N[N+](=O)[O-])C(=O)NO (H-Phe-Leu-[Arg(NO2)]-{NHOH}) |  | 514
CC(C)[C@H](NC(=O)[C@H](Cc1ccccc1)NC(=O)OC(C)(C)C)C(=O)N[C@@H](CCCNC(=N)N[N+](=O)[O-])C(=O)NO (Boc-Phe-Val-[Arg(NO2)]-{NHOH}) | 33.1 | 447
CC(C)[C@H](NC(=O)OC(C)(C)C)C(=O)N[C@@H](CCCNC(N)=N[N+](=O)[O-])C(=O)NO (Boc-Val-[Arg(NO2)]-{NHOH}) | 201 | 3460
CC(C)C[C@H](NC(=O)[C@@H](O)[C@H](N)Cc1ccccc1)C(=O)O [UBENIMEX] |  | 253
C[C@H](NC(=O)c1ccc(Cl)cc1Cl)C(=O)N[C@@H](CCCNC(N)=N[N+](=O)[O-])C(=O)NO | 31.4 | 1760
CC(C)C[C@H](NC(=O)[C@H](Cc1ccccc1)NC(=O)OC(C)(C)C)C(=O)N[C@@H](CCCNC(=N)N[N+](=O)[O-])C(=O)NO (Boc-Phe-Leu-[Arg(NO2)]-{NHOH}) | 8.4 | 407
CC(C)[C@H](NC(=O)[C@@H](N)Cc1ccccc1)C(=O)N[C@@H](CCCNC(N)=N[N+](=O)[O-])C(=O)NO (H-Phe-Val-[Arg(NO2)]-{NHOH}) | 98.6 | 3160
CC(C)C[C@H](N)C(=O)N[C@@H](CCCNC(=N)N[N+](=O)[O-])C(=O)NO |  | 5310
CC(C)C[C@H](NC(=O)OC(C)(C)C)C(=O)N[C@@H](CCCNC(N)=N[N+](=O)[O-])C(=O)NO | 334 | 5680
CC(C)(C)OC(=O)N1CCC[C@H]1C(=O)N[C@@H](Cc1ccc(O)cc1)C(=O)N[C@@H](CCCNC(=N)N[N+](=O)[O-])C(=O)NO (Boc-Pro-Tyr-[Arg(NO2)]-{NHOH}) | 436 | 4520
CC(C)C[C@H](N)C(=O)N[C@@H](C)C(=O)N[C@@H](CCCNC(N)=N[N+](=O)[O-])C(=O)NO (H-Leu-Ala-[Arg(NO2)]-{NHOH}) |  | 1710
CC(C)C[C@H](N)C(=O)NCC(=O)N[C@@H](CCCNC(N)=N[N+](=O)[O-])C(=O)NO (H-Leu-Gly-[Arg(NO2)]-{NHOH}) |  | 3630
N=C(NCCC[C@H](NC(=O)[C@H](Cc1ccc(O)cc1)NC(=O)[C@@H]1CCCN1)C(=O)NO)N[N+](=O)[O-] (H-Pro-Tyr-[Arg(NO2)]-{NHOH}) | 248 | 7590

From ChEMBL document CHEMBL1157708, “Design, synthesis and primary activity assay of bi- or tri-peptide analogues with the scaffold l-arginine as amino-peptidase N/CD13 inhibitors” (Bioorg Med Chem, 2010)
